Assay results of several laboratories.
Protocols differ between the studies behind these lines.
Target: Platelet-derived growth factor receptor beta (PDGFRB, Homo sapiens, UniProt P09619)

c1cncc(-c2cccc(Nc3nccc(NC4CCCCC4)n3)c2)c1 — remaining binding (binding; competition with immobilised ligand; 10 µM): 0%
CC(=O)Nc1c(C(C)=O)c(=O)n(C)c2nc(-c3ccc(Cl)cc3Cl)c(-c3ccc(Cl)cc3)cc12 — remaining binding (cell-free assay; competition with immobilised ligand; 1 µM): 100%
O=C(c1ccc(Nc2ncc(Cl)c(-c3ccc(Cl)s3)n2)cc1)N1CCC(N2CCCC2)CC1 — remaining binding (binding; competition with immobilised ligand; 1 µM): 0%
N[C@@H]1CCN(c2nccc(-c3cnn4ncccc34)n2)C1 — remaining binding (binding; 1 µM): 100%
CS(=O)(=O)NCC[C@H](NC(=O)c1cncc2c1cnn2-c1ccc(F)cc1)c1ccnc(S(C)(=O)=O)c1 — remaining binding (cell-free assay; competition with immobilised ligand; 1 µM): 100%
CN(c1nccc(-c2cnn3ncccc23)n1)C1CC1 — remaining binding (binding; 1 µM): 98%
COc1ncc2cc3ccccc3nc2c1C#N — remaining binding (cell-free assay; competition with immobilised ligand; 5 µM): 97%
CC1CCCN1c1nccc(-c2cnn3ncccc23)n1 (stereo not shown) — remaining binding (binding; 1 µM): 100%
O=C(NCC1CCOCC1)c1n[nH]cc1NC(=O)c1c(F)cccc1F — remaining binding (binding; competition with immobilised ligand; 1 µM): 99%
C=CC(=O)N1CCC(C(=O)NCC(=O)N2CCN(c3nc(-c4cnc(N)nc4C(F)F)nc(N4CCOCC4)n3)CC2)CC1 — remaining binding (binding; competition with immobilised ligand; 1 µM): 100%
N#Cc1ccccc1CSc1nnc2c(n1)[nH]c1ccccc12 — remaining binding (binding; competition with immobilised ligand; 10 µM): 91%
COc1cnc(Nc2cccc(S(N)(=O)=O)c2)nc1N1CCN(c2ccccc2)C(=O)C1 — remaining binding (binding; competition with immobilised ligand; 1 µM): 94%
COCCOc1nc(-c2ccc(Cl)nc2)nc2c1CN(C(=O)c1ncn3ccccc13)CC2 — remaining binding (cell-free assay; competition with immobilised ligand; 0.1 µM): 100%
O=C(NCCCN1CCOCC1)c1ccc(Nc2nccc(-c3cc4ccccc4s3)n2)cc1 — remaining binding (binding; competition with immobilised ligand; 1 µM): 13%
c1cnn2ncc(-c3ccnc(N4CCC45COC5)n3)c2c1 — remaining binding (binding; 1 µM): 78%
CC(=O)C1=C(C)N(c2cccc(C(F)(F)F)c2)C(=O)N[C@@H]1c1ccc(C#N)nc1 — remaining binding (cell-free assay; competition with immobilised ligand; 1 µM): 94%
C[C@@H]1CCN(c2nccc(-c3cnn4ncccc34)n2)C1 — remaining binding (binding; 1 µM): 100%
O=C(Nc1cnc(Oc2ccc(F)cc2)nc1)N1CCc2ncccc2[C@@H]1c1ccc(F)cc1 — remaining binding (cell-free assay; competition with immobilised ligand; 1 µM): 100%
Cc1cnn2ncc(-c3ccnc(N(C)C)n3)c2c1 — remaining binding (binding; 1 µM): 100%
CC(=O)N1CCC(c2ccc(C(=O)NC(=N)N)cc2C(F)(F)F)CC1 — remaining binding (cell-free assay; competition with immobilised ligand; 1 µM): 100%
COC(=O)Nc1nc2ccc(C(=O)c3ccccc3)cc2[nH]1 — remaining binding (cell-free assay; competition with immobilised ligand; 10 µM): 3.2%
N#CC1(c2ccccn2)CCN(Cc2cc(C(=O)N3CCCC3)c(=O)n3ccccc23)CC1 — remaining binding (cell-free assay; competition with immobilised ligand; 1 µM): 86%
C[C@@H]1CN(c2ccc3ncc(-c4ccc5[nH]nc(C6CC6)c5c4)n3n2)C[C@H](C)O1 — remaining binding (binding; competition with immobilised ligand; 50 nM): 87%
CCOCCn1cc(C(=O)Nc2ccc(-n3nc(-c4cccnc4)cc3C(F)(F)F)cn2)ccc1=O — remaining binding (cell-free assay; competition with immobilised ligand; 1 µM): 88%
Cc1cnc(Nc2ccc(C(=O)N3CCC(N4CCCC4)CC3)cc2)nc1-c1cc2ccccc2s1 — remaining binding (binding; competition with immobilised ligand; 1 µM): 0.4%
